The list is not random: actives were taken first. Their share in the collection is about 3%.
DNA FID counter = fluorescent intercalator displacement, NS3 helicase counter-screen; inhibition, % at 7.9 µM; 0.17% of 290,000 active; AID 1845; DNA fluorescent intercalator displacement, fluorescence; in the data active = inhibition above about 37%;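 note: higher means more ethidium bromide displaced from hairpin DNA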
SR-BI DiI-HDL act = enhances SR-BI lipid uptake from DiI-HDL. CHO ldlA[mSR-BI] cells, DiI-HDL uptake fluorescence, 3 h; 100 = double the neutral-control signal. AID 504775. activation, % at 12.5 µM. 0.096% of 320,000 active;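 active = mean replicate activation of at least 60% and every replicate at or above 60%; inconclusive = mean or all-replicate condition met, but not both; inactive = mean below 60% and not all replicates reaching 60%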
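Test system: SR-BI-overexpressing, LDLR-lacking CHO cells. Measured by: DiI fluorescence, bottom read. Medium: Ham's F12 with 0.5% BSA, HEPES 25 mM, pH 7.4. Timing: 3 h uptake period with compound, 37 °C.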
SR-BI DiI inh = blocks mouse SR-BI lipid uptake from DiI-HDL. Q61009. ldlA[mSR-BI] CHO cells, DiI-HDL uptake fluorescence, 3 h. inhibition, % at 12.5 µM. 0.96% of 320,000 active;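 active = mean replicate inhibition of at least 70% and a set share of replicates each scoring 70 or more; inconclusive = meets just one of the two criteria; inactive = fails both criteria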
Target sequence (Q61009 whole entry, looked up): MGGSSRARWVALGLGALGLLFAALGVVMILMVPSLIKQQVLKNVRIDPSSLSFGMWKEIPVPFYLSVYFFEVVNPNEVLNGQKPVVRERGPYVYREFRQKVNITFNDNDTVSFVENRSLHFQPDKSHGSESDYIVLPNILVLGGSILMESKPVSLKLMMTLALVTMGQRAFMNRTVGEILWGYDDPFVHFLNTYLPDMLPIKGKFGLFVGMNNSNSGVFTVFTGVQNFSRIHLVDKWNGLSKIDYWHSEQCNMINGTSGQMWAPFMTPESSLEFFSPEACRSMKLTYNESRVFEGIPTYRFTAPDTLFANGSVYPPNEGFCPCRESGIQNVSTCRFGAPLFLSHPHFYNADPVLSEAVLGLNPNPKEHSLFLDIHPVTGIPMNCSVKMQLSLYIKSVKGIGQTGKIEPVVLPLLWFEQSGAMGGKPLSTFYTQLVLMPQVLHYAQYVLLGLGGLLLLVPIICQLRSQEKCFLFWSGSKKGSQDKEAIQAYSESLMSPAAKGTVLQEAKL
TMEM16A act = activates or potentiates the mouse TMEM16A chloride channel. Q8BHY3. AID 623877. 0.3% of 340,000 active. B-score at 10 µM. HEK293 TMEM16A/YFP-H148Q/I152L, iodide quench fluorescence; active compounds read low;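 active = fluorescence-ratio B-score plate-corrected deviation score at least 3 library SD below zero, with starting fluorescence score within 5 deviations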;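 note: channel opened by trigger with iodide after compound preincubation; score built on the fluorescence ratio of max minus min over baseline; more negative score means more quench and so TMEM16A activation or potentiation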
TMEM16A inh = inhibitors of mouse TMEM16A calcium-activated chloride channel; 1.2% of 310,000 active; normalized B-score (activity score, 25-100; higher = stronger inhibition) at 10 µM; HEK293 TMEM16A/YFP iodide influx fluorescence, ionomycin;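 active = ratio plate-corrected score three or more library SD toward inhibition, starting fluorescence score within five deviations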;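 note: score derived from kinetic fluorescence span divided by baseline fluorescence per well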
Kir21 inh = inhibitors of mouse Kir2.1 inward-rectifier potassium channel | HEK293-Kir2.1, FluxOR thallium flux fluorescence; active compounds read low | 0.85% of 310,000 active | B-score at 10 µM | P35561;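 active = fluorescence ratio B-score at or below minus 3 SD of library scores, with starting-brightness B-score within 2 SD, cut at about -4.2 in these data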;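 note: channel flux triggered by added potassium and thallium sulfate stimulus; B-score of peak minus minimum fluorescence over baseline after thallium stimulus; more negative B-score means stronger Kir2.1 block with less thallium influx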
DiI quench = counter-screen for SR-BI lipid transfer inhibitors: DiI fluorescence quenchers. shares compounds with SR-BI DiI inh. cell-free DiI-HDL fluorescence quenching, 30 min. AC50, µM (series often up to 35 µM). 20% of 470 active. AID 540326;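 active = quenching, a falling signal, with AC50 below a set limit tied to the top valid dose, actives reach about 32 µM in these data; inconclusive = no clear call, values can overlap the other calls; inactive = rising signal, and the rest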
Each line names hits and unclear results; the compound was inactive in the other large screens (follow-up assays come after a bar, where shown).

CC1Cc2cc(S(=O)(=O)CCC(=O)NC3CCCCC3)ccc2N1C(=O)C1CC1 (stereo unspecified)	none
CCn1c(=O)c2cc(C(=O)NC(C)C)sc2c2ccccc21	none
COc1ccc(-c2nc(CS(=O)(=O)CC(=O)NCCCc3ccccc3)c(C)o2)cc1	none
O=C(CCNC(=O)c1ccc(Br)cc1)NCc1cccnc1	none (no result: DNA FID counter)
CCCn1nnnc1NCc1ccccc1OCc1cccs1	none
COc1ccc(N2CC(C(=O)NCCc3ccc(Cl)cc3)CC2=O)c(OC)c1 (stereo unspecified)	SR-BI DiI inh 79 (no result: DNA FID counter) | DiI quench inactive
Cc1cc(C(=O)C(C)OC(=O)C2=NNC(=O)CC2)c(C)n1-c1ccc(OC(F)F)cc1 (stereo unspecified)	SR-BI DiI inh 82 | DiI quench inactive
O=C(O)C1CCCCN1C(=O)c1ccc(S(=O)(=O)N2CCCC2)cc1 (stereo unspecified)	none (no result: DNA FID counter, TMEM16A inh, Kir21 inh)
CC1CCCCC1NC(=O)C1CCN(C(=O)c2sccc2-n2cccc2)CC1 (stereo unspecified)	none | DiI quench inactive
CC(OC(=O)c1cccc(NS(C)(=O)=O)c1)C(=O)Nc1ccc(N2CCOCC2)cc1 (stereo unspecified)	SR-BI DiI inh 78 | DiI quench inactive
COc1ccc(N2CC(C(=O)NCCC3=CCCCC3)CC2=O)c(OC)c1 (stereo unspecified)	SR-BI DiI inh 78 (no result: DNA FID counter) | DiI quench inactive
O=C(NCc1ccccc1Cl)C1CCN(C(=O)c2sccc2-n2cccc2)CC1	SR-BI DiI inh inconclusive | DiI quench inactive
Cn1cnc([N+](=O)[O-])c1Sc1nc(N)nc2c1ncn2C1CC(O)C(CO)O1 (stereo unspecified)	none (no result: DNA FID counter, TMEM16A inh, Kir21 inh)
COc1cccc(CN(C)C(=O)c2cc(COc3c(F)cccc3F)on2)c1	none
Cc1cccc(C(=O)N2CCc3cc(-c4nc(NC(=O)CN5CCCC5)sc4C)ccc32)c1	none (no result: SR-BI DiI-HDL act, SR-BI DiI inh)
CN=C1S/C(=C\c2ccc(O)c(OC)c2)C(=O)N1C	none (no result: DNA FID counter, SR-BI DiI-HDL act, SR-BI DiI inh)
CC1Cc2ccccc2N1C(=O)Cn1nnc(-c2ccccc2NC(=O)C2CCC2)n1 (stereo unspecified)	SR-BI DiI inh 79 | DiI quench inactive
N#CCCN(C(=O)COC(=O)CCc1c[nH]c2ccccc12)c1ccccc1	none (no result: DNA FID counter) | DiI quench inactive
Cc1ccccc1C(=O)N1CCc2cc(-c3nc(NC(=O)Cc4ccc5c(c4)OCO5)sc3C)ccc21	none | DiI quench inactive
Cc1ccc(C)c(S(=O)(=O)c2c(C)cc(C)[nH]c2=O)c1	none
CCOc1ccccc1CNC(=O)C1CCN(C(=O)c2sccc2-n2cccc2)CC1	none | DiI quench inactive
COc1ccc(NC(=O)C2CCN(C(=O)c3ccc(OC)cc3)CC2)cc1	SR-BI DiI inh 115 | DiI quench inactive
CCCCc1nnc(NC(=O)c2ccc(OCc3c(C)noc3C)cc2)s1	SR-BI DiI inh 75 (no result: DNA FID counter, TMEM16A inh, Kir21 inh) | DiI quench inactive
O=C(O)c1ccc(S(=O)(=O)Cc2ccccc2)cc1	none
O=C(CN1CCN(CC(=O)Nc2ccc3c(c2)OC2(CCCCC2)O3)CC1)Nc1cccc(F)c1	none (no result: DNA FID counter, TMEM16A inh, Kir21 inh) | DiI quench inactive
COc1ccc(C2=NS(=O)(=O)N(C)C(C(=O)NC3CCCCC3)=C2)cc1OC	none
CC(Sc1n[nH]c(N)n1)C(=O)Nc1cccc2ccccc12 (stereo unspecified)	none (no result: DNA FID counter, TMEM16A inh, Kir21 inh)
CCN(C(=O)COn1nnc2ccc(S(=O)(=O)N(C)C)cc21)C1CCS(=O)(=O)C1 (stereo unspecified)	none (no result: DNA FID counter, TMEM16A inh, Kir21 inh) | DiI quench inactive
CCc1ccc(NC(=O)C2CCCN(S(=O)(=O)c3ccc4[nH]c(=O)ccc4c3)C2)cc1 (stereo unspecified)	SR-BI DiI inh 104 | DiI quench inactive
c1ccc(CCNc2nc(-c3ccncc3)nc3ccccc23)cc1	SR-BI DiI inh inconclusive | DiI quench inactive
O=C1C2C3C=CC(C3)C2C(=O)N1c1cccc(N2C(=O)C3C4C=CC(C4)C3C2=O)n1 (stereo unspecified)	none | DiI quench inactive
COc1ccc(C2/C=C\CN(S(=O)(=O)c3ccc(C)cc3)CC(=O)N2Cc2ccc(F)cc2)cc1 (stereo unspecified)	SR-BI DiI inh 86 (no result: DNA FID counter) | DiI quench inactive
COc1cc(OC)cc(C(=O)N[C@H](C(=O)Nc2nc(-c3ccc(F)c(F)c3)cs2)C(C)C)c1	SR-BI DiI inh 84 | DiI quench inactive
Cc1ccc(-c2nnc(N3CCC(C)CC3)c3ccccc23)cc1C	SR-BI DiI inh 92, TMEM16A inh 100 | DiI quench inactive
COc1ccc([C@H]2CC(=O)C=C(c3cccc4c3sc3ccccc34)C2)cc1OC	SR-BI DiI inh 96 (no result: DNA FID counter, TMEM16A inh, Kir21 inh) | DiI quench inactive
CCC(=O)Nc1ccccc1-c1nnn(CC(=O)N2c3ccccc3CC2C)n1 (stereo unspecified)	none | DiI quench inactive
O=C(COC(=O)Cc1ccc(Br)cc1)NC1CCCC1	none (no result: DNA FID counter, TMEM16A inh, Kir21 inh)
Cc1ccc(-c2csc3ncn(CC(=O)NCC(c4ccco4)N4CCCC4)c(=O)c23)cc1 (stereo unspecified)	none (no result: DNA FID counter, TMEM16A inh, Kir21 inh)
Cc1ccc(/C=C2\SC(=S)N(/N=C/c3cc([N+](=O)[O-])ccc3O)C2=O)o1	none
O=C(OCC(=O)N1CCOCC1)c1cccc(S(=O)(=O)Nc2ccc(F)cc2)c1	none (no result: DNA FID counter, TMEM16A inh, Kir21 inh)
Cc1ccc2oc(-c3cccc(NC(=O)c4cc(-n5cnnc5)ccc4Cl)c3)nc2c1	SR-BI DiI inh 76 | DiI quench inactive
N#Cc1c(SCc2c(Cl)cccc2Cl)nc(N)[nH]c1=S	none (no result: DNA FID counter, TMEM16A inh, Kir21 inh)
O=C(Cc1coc2ccc3ccccc3c12)N1CCc2ccccc21	none
CC(C)(C)NC(=O)N1CCN(c2ncccc2C(F)(F)F)CC1	SR-BI DiI inh 88 | DiI quench inactive
CN1CCc2c(n(CC(O)CN(CCO)CCO)c3ccccc23)C1=O (stereo unspecified)	none
CC(C)CNc1nc(N)c([N+](=O)[O-])c(N2CCCCCC2)n1	none
COc1ccc([C@H]2/C=C\CN(S(=O)(=O)c3cccc4cccnc34)[C@@H](C)C(=O)N2Cc2ccc(F)cc2)cc1	none (no result: DNA FID counter) | DiI quench inactive
COc1ccc(CNC(=O)C(c2ccc(C)cc2)N(Cc2cccs2)C(=O)c2ccc3c(c2)OCCO3)cc1 (stereo unspecified)	none | DiI quench inactive
Cc1ccccc1C(=O)NC1CC2CCCC(C1)N2C(=O)Nc1ccccc1 (stereo unspecified)	none | DiI quench inactive
CC1(C)CC2(CCO1)C(Nc1ccccc1)=NC(=S)N2CC(N)=O (stereo unspecified)	none
